# Screening data from PubChem.
# KSHV LANA nucl – inhibitors of KSHV LANA binding to nucleosomes. FITC-LANA1-23 / chicken nucleosome fluorescence polarization; active compounds read low. z-score (test concentration not listed). 0.3% of 51,000 active. AID 720717;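 active = both repeat wells score below -2 in polarization z-score versus plate sample wells, excluding overly bright wells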
#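 Assay system: FITC-LANA peptide and chicken nucleosomes; input: 240 nM purified chicken nucleosomes (480 nM peptide binding sites), final; also added: 50 nM FITC-LANA1-23 probe; medium: TEN-BT buffer, pH 7.5; doses: pin-transferred compound, 100 nL; times: 10–45 min, room temperature; technique: fluorescence polarization; replication: duplicates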
# Ab BasE inh – BasE siderophore biosynthesis inhibition. 0.1% of 84,000 active. purified BasE, fluorescence polarization binding displacement. inhibition, % (no concentration beside the values); in the data active = inhibition above about 25%, passing the limit was not always enough;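 note: 0% = negative plate control signal and 100% = positive plate control signal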
# Numbers without * were called inactive; x = no result shown. Only a selection was taken, and hits are over-represented in it overall.
SMILES,KSHV LANA nucl,Ab BasE inh
C=CCn1cc(C=C2C(=O)NC(=O)NC2=O)c2ccccc21,-2.5*,4
CN(C)C(=O)Oc1cccc2cccnc12,-0.69,0
OC(CNCCC1=CCCCC1)c1ccccc1 (centres undefined),x,-3
O=[P+](O)c1ccc(Cl)cc1,x,-1
CC(=O)Oc1ccc(Cl)c2cccnc12,0.18,30*
CC(C)(C)P(=O)(c1ccncc1)N1CCCCCC1 (centres undefined),x,2
COC(=O)CC1=C(C(=O)OC)C2(C(=O)Nc3ccc(Br)cc32)C(C(=O)OC)=C(N)O1 (centres undefined),-0.15,2
CCn1nc(-c2ccccc2)nc2c(=O)n(C)c(=O)nc1-2,-9.3*,8
O=C1NC(=O)C(=Cc2cn(CCOc3ccc4c(c3)OCO4)c3ccccc23)C(=O)N1,x,1
